Experimental data of several laboratories.
Each line is one published result; the experiments were not run side by side.
CDK9: Cyclin-dependent kinase 9 (CDK9, Homo sapiens, UniProt P50750)

With CCCCC(=O)Nc1ccc(-c2ccc3ncn(CCC)c(=O)c3c2)cn1 the remaining binding was 92% (CDK9; binding, competition with immobilised ligand; 0.5 µM).
N#Cc1ccc(NC(=O)Nc2ccccc2)cc1 gave a remaining binding of 100% (CDK9; cell-free assay, competition with immobilised ligand; 25 µM).
The activity vs control of CC(C)S(=O)(=O)c1ccc2nccc(Nc3ccc4sc(C5CCCC5)nc4c3)c2c1 is reported as 98% (Cyclin-dependent kinase 9, with cyclin T1 (CDK9, Homo sapiens, UniProt P50750); enzyme activity, inhibitor; 1 µM).
For C=CC(=O)N1CCC[C@@H](n2nc(-c3ccc(Oc4ccccc4)cc3)c3c(N)ncnc32)C1, the inhibition was 2% (CDK9; enzyme activity, inhibitor; 1 µM).
With COc1ccc2[nH]c3c4[nH]c5ccc(OC)cc5c4c4c(c3c2c1)C(=O)NC4=O the remaining binding was 58% (CDK9; binding; 1 µM).
C[C@]1(O)CCCN(c2nc(Nc3ccc(S(=O)(=O)N[C@H]4CC[C@H](CN5CCN(c6ccc(C7CCC(=O)NC7=O)cc6F)CC5)CC4)cc3Cl)ncc2C(F)(F)F)C1 (stereo partly drawn) has a remaining binding of 100% (CDK9; binding, competition with immobilised ligand; 1 µM).
CC(C)(C)c1cnc(CSc2cnc(NC(=O)C3CCN(C(=O)CCOCCCN4Cc5cc6c(cc5C4)C(=O)N(C4CCC(=O)NC4=O)C6=O)CC3)s2)o1 (stereo not drawn) gave an inhibition of 85.1% (CDK9; protein level, degrader, western blot; TC-71; 25 nM).
The remaining binding of C[C@]1(O)CCCN(c2nc(Nc3ccc(S(=O)(=O)N[C@H]4CC[C@H](CN5CCN(c6ccc(C7CCC(=O)NC7=O)cc6F)CC5)CC4)cc3F)ncc2C(F)(F)F)C1 (stereo partly drawn) is reported as 95% (CDK9; binding, competition with immobilised ligand; 1 µM).
CC(C)(C)c1cnc(CSc2cnc(NC(=O)C3CCN(C(=O)COCCOCCN4Cc5cc6c(cc5C4)C(=O)N(C4CCC(=O)NC4=O)C6=O)CC3)s2)o1 (stereo not drawn) has an inhibition of 80.7% (CDK9; protein level, degrader, western blot; TC-71; 25 nM).
For CC#CC(=O)N1CCC[C@H]1c1nc(-c2ccc(C(=O)Nc3ccccn3)cc2)c2c(N)nccn12, the inhibition was 0% (CDK9; enzyme activity, inhibitor; 1 µM).
With CC(C)(C)c1cnc(CSc2cnc(NC(=O)C3CCN(C(=O)CCOCCN4Cc5cc6c(cc5C4)C(=O)N(C4CCC(=O)NC4=O)C6=O)CC3)s2)o1 (stereo not drawn) the inhibition was 87.5% (CDK9; protein level, degrader, western blot; TC-71; 25 nM).
CN1CCN(C(=O)c2ccc(NC(=O)Nc3ccc(N(C)c4ccnc(Nc5ccc(CS(C)(=O)=O)cc5)n4)cc3)cc2)CC1 gave a remaining binding of 69% (CDK9; binding; 1 µM).
